In ChEMBL document CHEMBL1138123, “Design, synthesis, and biological evaluation of pyrrolo[2,1-c][1,4]benzodiazepine and indole conjugates as anticancer agents” (2006):
The source made the active and inactive calls. No cut-off for these calls is given here.

Assays:
A2058 [1] = assay: Apoptotic effect on A2058 cells by measuring hypodiploid DNA content after 18 hrs exposure to 5 uM; assay type: functional, Homo sapiens
Summary of the method: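 A2058 human melanoma cells kept at 37 °C in 5% CO2 and passaged with 5 mM EDTA. Exposed to agent at 5 μM for 18 h, trypsinized, fixed 30 min in ice-cold 70% ethanol, and treated with RNase A (1 mg/mL) at 37 °C for 30 min. Stained with PI for 30 min at room temperature in the dark. DNA content read by flow cytometry on 10 000 events, reported as the percentage of cells in the sub-G1 region.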

SF-268 = assay: Antiproliferative activity against SF268 CNS cancer cells; assay type: functional; settings: Homo sapiens
M14 = assay: Antiproliferative activity against M14 melanoma cancer cells; assay type: functional; settings: Homo sapiens
UACC-62 = assay: Antiproliferative activity against UACC62 melanoma cancer cells; assay type: functional; settings: Homo sapiens
RXF 393 = assay: Antiproliferative activity against RXF393 Renal cancer cells; assay type: functional; settings: Homo sapiens
SN12C = assay: Antiproliferative activity against SN12C Renal cancer cells; assay type: functional; settings: Homo sapiens
Nucleic Acid = assay: Inhibition of cleavage activity of restriction endonuclease BamH1; assay type: nucleic-acid assay
Summary of the method: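 pBR322 plasmid DNA (0.5 μg) preincubated with compound at 5 μM in restriction buffer pH 7.5 plus BSA 0.1 mg/mL, 37 °C for 1 h. Excess BamHI (20 units) then added, 37 °C for a further 1 h, stopped at 65 °C for 20 min. Products run on 1.0% agarose in TAE at 100 V for 2 h and stained with ethidium bromide. Supercoiled/open-circular and fully linearized DNA run as controls.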

A2058 [2] = assay: Accumulation of A2058 cells in G1 phase as a measure for cell cycle arrest at 4 uM; assay type: functional, Homo sapiens
Summary of the method: (§1)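 Human melanoma A2058 cells exposed to graded concentrations (0–4 μM) for 24 h, DMSO as control. Cells collected by trypsinization, fixed in ice-cold 70% ethanol 30 min, treated with 1 mg/mL RNase A at 37 °C 30 min, then stained with propidium iodide/citrate/Triton X-100 at room temperature 30 min in the dark. DNA content of 10 000 events read by flow cytometry; G1, S and G2/M fractions gated from histograms.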

A2058 [3] = assay: Accumulation of A2058 cells in S phase as a measure for cell cycle arrest at 4 uM; assay type: functional, Homo sapiens; summary of the method: as §1
A2058 [4] = assay: Accumulation of A2058 cells in G2/M phase as a measure for cell cycle arrest at 4 uM; assay type: functional, Homo sapiens; summary of the method: as §1
A2058 [5] = assay: Apoptotic effect on A2058 cells by propidium iodide staining and Annexin V-FITC conjugate at 2 uM; assay type: functional, cell-based; settings: Homo sapiens
Summary of the method: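 A2058 cells given graded concentrations for 24 h, then 10^6 cells per sample labelled with annexin V–FITC together with propidium iodide and analysed by two-parameter flow cytometry. Percentage of annexin V-positive cells reported per concentration.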

A2058 [6] = assay: Accumulation of A2058 cells in G1 phase as a measure for cell cycle arrest at 1 uM; assay type: functional, Homo sapiens; summary of the method: as §1
A2058 [7] = assay: Accumulation of A2058 cells in S phase as a measure for cell cycle arrest at 1 uM; assay type: functional, Homo sapiens; summary of the method: as §1
A2058 [8] = assay: Accumulation of A2058 cells in G2/M phase as a measure for cell cycle arrest at 1 uM; assay type: functional, Homo sapiens; summary of the method: as §1
A2058 [9] = assay: Accumulation of A2058 cells in G1 phase as a measure for cell cycle arrest at 2 uM; assay type: functional, Homo sapiens; summary of the method: as §1
A2058 [10] = assay: Accumulation of A2058 cells in S phase as a measure for cell cycle arrest at 2 uM; assay type: functional, Homo sapiens; summary of the method: as §1
A2058 [11] = assay: Accumulation of A2058 cells in G2/M phase as a measure for cell cycle arrest at 2 uM; assay type: functional, Homo sapiens; summary of the method: as §1

| Compound | Activity (A2058 [1]) [%] | GI50 (M14) [µM] | GI50 (UACC-62) [µM] | GI50 (SN12C) [µM] | Activity (Nucleic Acid) | further results |
| --- | --- | --- | --- | --- | --- | --- |
| COc1cc2c(cc1O)N=C[C@@H]1CCCN1C2=O | 45 | – | – | – | – | – |
| COc1cc2c(cc1OCCCNC(=O)c1cc3ccccc3[nH]1)N=C[C@@H]1CCCN1C2=O | 46.8 | 0.173 | 0.203 | 0.41 | Active | GI50 (SF-268): 0.027 µM; GI50 (RXF 393): 0.025 µM |
| COc1cc2c(cc1OCCCCCNC(=O)c1cc3ccccc3[nH]1)N=C[C@@H]1CCCN1C2=O | 2.9 | – | – | – | – | – |
| COc1cc2c(cc1OCCCCCCNC(=O)c1cc3ccccc3[nH]1)N=C[C@@H]1CCCN1C2=O | 50.6 | – | – | – | Active | Activity (A2058 [2]): 29.2%; Activity (A2058 [3]): 42.8%; Activity (A2058 [4]): 12.5%; Activity (A2058 [5]): Active; Activity (A2058 [6]): 41.1%; Activity (A2058 [7]): 15.2%; Activity (A2058 [8]): 42.5%; Activity (A2058 [9]): 25.7%; Activity (A2058 [10]): 25.2%; Activity (A2058 [11]): 47.7% |
| COc1cc2c(cc1OC(=O)c1cc3ccccc3[nH]1)N=C[C@@H]1CCCN1C2=O | 38.5 | 0.162 | 0.29 | 0.21 | – | – |
| COc1cc2c(cc1OCCCCNC(=O)c1cc3ccccc3[nH]1)N=C[C@@H]1CCCN1C2=O | 46.8 | – | – | – | Active | – |
